Test results reported in ChEMBL document CHEMBL1126201, “Synthesis, characterization, and biological evaluation of a novel class of N-(arylethyl)-N-alkyl-2-(1-pyrrolidinyl)ethylamines: structural requirements and binding affinity at the sigma receptor” (J Med Chem, 1992).

Experiments:
[1] = system: Glutamate [NMDA] receptor; experiment: Ability to displace [3H]TCP from PCP receptor in guinea pig membranes; No inhibition; format: cell membranes, Cavia porcellus
Procedure, shortened: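 Guinea pig brain crude P2 membranes (500 µg protein) incubated with 5 nM [3H]TCP in 5 mM Tris-HCl pH 7.4, 0.5 mL, 60 min at 4 °C; stopped by ice-cold buffer and filtration through polyethylenimine-soaked (0.3%) glass-fiber filters, washed twice. Nonspecific binding with 10 µM cyclazocine. Screened at 100, 1000 and 10,000 nM; duplicates.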

D(2) dopamine receptor = D(2) dopamine receptor (Rattus norvegicus, UniProt P61169); experiment: Ability to displace [3H]sulpiride from dopamine receptor D2 in rat brain; format: tissue-based
Procedure, shortened: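 Rat (male Sprague-Dawley) brain P2 membranes, 500 µg protein, with 5 nM [3H]-(-)-sulpiride in 50 mM Tris-HCl pH 7.7 + 120 mM NaCl, 60 min at 25 °C; haloperidol 1 µM for nonspecific binding; filtration, two washes.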

[2] = biological target: Kappa-type opioid receptor (Cavia porcellus, UniProt P41144); experiment: Ability to displace [3H]bremazocine from opioid receptor kappa in guinea pig brain membranes; No inhibition; format: cell membranes
Procedure, shortened: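 Kappa sites labeled with 2 nM [3H]bremazocine on guinea pig brain P2 membranes (500 µg protein) in 10 mM Tris-HCl pH 7.4, 0.5 mL, with 100 nM DAGO and 100 nM DSTLE to mask mu/delta; 90 min at 25 °C. Terminated by ice-cold buffer and glass-fiber filtration. Screened at 100, 1000 and 10,000 nM; duplicates.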

[3] = biological target: Glutamate [NMDA] receptor; experiment: Ability to displace [3H]TCP from PCP receptor in guinea pig membranes; format: cell membranes, Cavia porcellus
Procedure, shortened: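 Guinea pig brain (minus cerebella) crude P2 membranes, 500 µg protein, incubated with 5 nM [3H]TCP in 5 mM Tris-HCl pH 7.4 for 60 min at 4 °C. Filtered on polyethylenimine-soaked glass-fiber filters; nonspecific binding defined with 10 µM cyclazocine. […] Duplicates, 2–3 experiments; IC50 converted to Ki by Cheng-Prusoff (Kd 25 nM).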

Kappa-type opioid receptor, sequence (P41144 whole entry): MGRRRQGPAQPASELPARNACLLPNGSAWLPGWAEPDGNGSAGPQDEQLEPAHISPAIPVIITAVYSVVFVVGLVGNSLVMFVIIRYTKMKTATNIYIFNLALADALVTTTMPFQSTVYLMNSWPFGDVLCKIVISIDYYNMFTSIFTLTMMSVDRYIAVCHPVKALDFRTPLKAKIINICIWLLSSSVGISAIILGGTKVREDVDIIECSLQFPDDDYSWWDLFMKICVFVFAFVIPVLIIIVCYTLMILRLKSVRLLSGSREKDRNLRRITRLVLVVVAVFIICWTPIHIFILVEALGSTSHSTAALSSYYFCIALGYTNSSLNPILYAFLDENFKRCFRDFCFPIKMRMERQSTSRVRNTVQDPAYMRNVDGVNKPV
D(2) dopamine receptor, sequence (P61169 whole entry): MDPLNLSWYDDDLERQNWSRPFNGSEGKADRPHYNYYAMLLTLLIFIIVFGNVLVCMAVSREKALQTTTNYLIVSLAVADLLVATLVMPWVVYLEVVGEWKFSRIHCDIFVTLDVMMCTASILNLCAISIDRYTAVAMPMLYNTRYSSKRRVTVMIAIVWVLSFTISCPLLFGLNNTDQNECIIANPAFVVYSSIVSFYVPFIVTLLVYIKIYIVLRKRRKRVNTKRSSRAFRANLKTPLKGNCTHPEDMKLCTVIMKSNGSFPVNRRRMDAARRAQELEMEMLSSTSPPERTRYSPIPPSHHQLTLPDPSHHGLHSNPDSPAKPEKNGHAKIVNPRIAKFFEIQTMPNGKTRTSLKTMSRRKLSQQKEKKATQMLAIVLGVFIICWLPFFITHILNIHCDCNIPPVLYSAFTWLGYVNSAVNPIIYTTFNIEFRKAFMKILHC

Row | SMILES | Ki [1] | Ki (D(2) dopamine receptor) [µM] | Ki [2] | Ki [3] [µM]
1 | CCN(CCc1ccc(Cl)c(Cl)c1)CCN1CCCC1 | Not Active | 1.66 | Not Active | –
2 | CN(CCc1cccc(Cl)c1)CCN1CCCC1 | Not Active | 6.5 | Not Active | –
3 | CN(CCN1CCCC1)Cc1ccc(Cl)c(Cl)c1 | Not Active | 1.3 | Not Active | –
4 | CCN(CC)CCN(C)CCc1ccc(Cl)c(Cl)c1 | Not Active | 3.01 | Not Active | –
5 | C[C@@H](CN1CCCC1)N(C)CCc1ccc(Cl)c(Cl)c1 | – | 11.2 | Not Active | 3.04

The next lines start with results.

Row | Ki [1] | Ki (D(2) dopamine receptor) [µM] | Ki [2] | SMILES | Ki [3] [µM]
6 | Not Active | 1.21 | Not Active | CN(CCc1ccc(Cl)c(Cl)c1)CCN1CCCCC1 | –
7 | Not Active | 1.11 | Not Active | CN(CCc1ccc(Cl)c(Cl)c1)CCN1CCCC1 | –
8 | – | 6.75 | Not Active | CN(CCc1ccc(Cl)c(Cl)c1)CCN1CCCCCC1 | 6.94
